Measurements reported in ChEMBL document CHEMBL1146536, “Pochonins A-F, new antiviral and antiparasitic resorcylic acid lactones from Pochonia chlamydosporia var. catenulata” (J Nat Prod, 2003).
The source made the active and inactive calls. No cut-off for these calls is given here.

Tests used:
Estrogen receptor beta [1] = biological target: T1, Estrogen receptor beta (Homo sapiens, UniProt Q92731); experiment: Agonist activity at ERbeta by fluorescence polarization assay; type: functional
Human alphaherpesvirus 1 = experiment: Antiviral activity against HSV1 F infected in african green monkey Vero cells assessed as reduction of virus-induced cytopathic effect by cellular replication assay; type: functional, organism-based
Procedure, shortened: (§1)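 HSV1 strain F replication in Vero cells, 0.1 nM to 125 µM. IC50 is the concentration reducing viral cytopathic effect by 50%; Tox50 is the concentration reducing cell viability by 50%. SI = Tox50/IC50.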

Neospora caninum = experiment: Antiparasitic activity against Neospora caninum NC-1 infected in african green monkey Vero cells treated 2 hrs postinfection by MMDA assay; type: functional, organism-based
Vero [2] = experiment: Cytotoxicity against african green monkey Vero cells at 10 uM by crystal violet staining; type: cell-based; conditions: chlorocebus sabaeus
[3] = Cytotoxicity against PCKC by crystal violet staining; set-up: species or system Gallus gallus; conditions: chicken
Procedure, shortened: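 Uninfected compound-treated primary chicken kidney cells served as toxicity controls in the 120 h monolayer assay (200, 10, 1, 0.1 ppm). Viability judged microscopically or by crystal violet after 5 min MeOH fixation.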

Estrogen receptor beta [4] = biological target: T1, Estrogen receptor beta; experiment: Agonist activity at ERbeta up to 10 uM by fluorescence polarization assay; type: functional
[5] = Selectivity index, ratio of cytotoxicity against african green monkey Vero cells to IC50 for HSV1 F; type: toxicity, cell-based; conditions: read-out: Selectivity Index; procedure, shortened: as §1
Eimeria tenella [6] = experiment: Antiparasitic activity against Eimeria tenella Houghton infected in PCKC at 10 ppm treated 2 hrs postinfection by MMDA assay; type: functional, organism-based
Procedure, shortened: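 Confluent primary chicken kidney cell monolayers (DMEM or RPMI with 10% FBS, glutamine, essential amino acids; 37 °C, 5% CO2) in 96-well plates infected with E. tenella Houghton; compounds added 2 h post infection at 200, 10, 1, 0.1 ppm. Stopped 120 h post infection; monolayer disruption scored microscopically or by crystal violet after MeOH fixation (2 full, 1 weak, 0 none).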

Vero [7] = experiment: Cytotoxicity against african green monkey Vero cells at 2.5 uM by crystal violet staining; type: cell-based; conditions: chlorocebus sabaeus
Eimeria tenella [8] = experiment: Antiparasitic activity against Eimeria tenella Houghton infected in PCKC at 1 ppm treated 2 hrs postinfection by MMDA assay; type: functional, organism-based
Procedure, shortened: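 Primary chicken kidney cell monolayers grown to confluence with 10% FBS, glutamine and essential amino acids at 37 °C, 5% CO2, in 96-well plates. They were infected with E. tenella Houghton, and test samples were added 2 h post infection. Tested at 200, 10, 1 and 0.1 ppm; stopped at 120 h. Monolayer integrity was read microscopically or by MeOH fixation and crystal violet. Scored as full, weak, none or cytotoxic.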

Vero [9] = experiment: Cytotoxicity against african green monkey Vero cells by crystal violet staining; type: cell-based; conditions: chlorocebus sabaeus
[10] = Human alphaherpesvirus 1, F, Vero

T1 sequence (Q92731 whole entry): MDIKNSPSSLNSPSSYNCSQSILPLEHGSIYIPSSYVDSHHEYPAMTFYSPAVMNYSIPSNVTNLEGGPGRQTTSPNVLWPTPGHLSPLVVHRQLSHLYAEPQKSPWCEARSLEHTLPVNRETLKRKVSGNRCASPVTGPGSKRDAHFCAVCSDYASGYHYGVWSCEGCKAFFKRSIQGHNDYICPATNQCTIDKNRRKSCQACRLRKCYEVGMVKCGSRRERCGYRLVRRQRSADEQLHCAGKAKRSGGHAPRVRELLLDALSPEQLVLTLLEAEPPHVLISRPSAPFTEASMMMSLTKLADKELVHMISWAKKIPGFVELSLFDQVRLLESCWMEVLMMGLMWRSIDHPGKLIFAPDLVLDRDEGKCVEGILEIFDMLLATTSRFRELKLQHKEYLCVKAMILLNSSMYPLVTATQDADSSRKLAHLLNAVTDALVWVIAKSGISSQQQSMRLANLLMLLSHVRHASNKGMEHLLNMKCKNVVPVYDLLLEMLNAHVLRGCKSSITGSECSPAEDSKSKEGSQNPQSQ

SMILES	Activity (Human alphaherpesvirus 1)	Activity (Neospora caninum)	Activity [3]	Activity (Estrogen receptor beta [4])	IC50 (Human alphaherpesvirus 1; [10])	further results
COc1cc(O)c2c(c1)/C=C/CCC[C@H](O)CCC[C@H](C)OC2=O	inactive	–	–	–	–	Activity (Estrogen receptor beta [1]): inactive
C[C@H]1CCC[C@H](O)CCCCCc2cc(O)cc(O)c2C(=O)O1	inactive	–	–	–	–	–
C[C@H]1CCCC(=O)CCCCCc2cc(O)cc(O)c2C(=O)O1 (stereo in doubt; 16)	inactive	–	–	–	–	–
C[C@H]1CCCC(=O)CCCCCc2cc(O)cc(O)c2C(=O)O1 (stereo in doubt; 16) [ZEARALANONE]	–	–	–	–	–	EC50 (Estrogen receptor beta [1]): 38 nM
C[C@H]1CCC[C@@H](O)CCCCCc2cc(O)cc(O)c2C(=O)O1 (stereo in doubt; 17) [TALERANOL]	–	–	–	–	–	IC50 (Human alphaherpesvirus 1; vero): 1500 nM
C[C@H]1CCCC(=O)CCCCCc2cc(O)cc(O)c2C(=O)O1 (stereo in doubt; 19)	inactive	–	–	–	–	–
C[C@H]1CCCC(=O)CCCCCc2cc(O)cc(O)c2C(=O)O1 (stereo in doubt; 19) [ZEARALANONE]	–	–	–	–	–	EC50 (Estrogen receptor beta [1]): 660 nM
C[C@H]1CCC[C@@H](O)CCCCCc2cc(O)cc(O)c2C(=O)O1 (stereo in doubt; 21) [TALERANOL]	–	–	–	–	–	IC50 (Human alphaherpesvirus 1; vero): 15000 nM
C[C@H]1C/C=C/CC/C=C/C(=O)Cc2cc(O[C@@H]3O[C@H](CO)[C@@H](O)[C@H]3O)cc(O)c2C(=O)O1 [MONOCILLIN II GLYCOSIDE]	–	inactive	Toxic	inactive	–	Activity (Vero [2]): Toxic
C[C@@H]1C[C@H]2O[C@@H]2CC/C=C/C(=O)Cc2cc(O)cc(O)c2C(=O)O1 [MONOCILLIN III]	–	inactive	–	inactive	400 nM	selectivity ratio [5]: 7.5
C[C@H]1C[C@H]2O[C@@H]2CC/C=C/C(=O)Cc2c(Cl)c(O)cc(O)c2C(=O)O1 [POCHONIN A]	–	inactive	–	inactive	2000 nM	Activity (Eimeria tenella [6]): Active
C[C@H]1C[C@H]2O[C@@H]2C[C@H](O)/C=C/C(=O)Cc2c(Cl)c(O)cc(O)c2C(=O)O1 [POCHONIN B]	–	inactive	Toxic	inactive	10000 nM	–
C[C@H]1C[C@H](O)C(Cl)/C=C\C=C\C(=O)Cc2c(Cl)c(O)cc(O)c2C(=O)O1 (stereo not given in full) [POCHONIN C]	–	inactive	Toxic	inactive	6000 nM	–
C[C@@H]1C/C=C/CC/C=C/C(=O)Cc2c(Cl)c(O)cc(O)c2C(=O)O1 [POCHONIN D]	inactive	inactive	Toxic	inactive	–	Activity (Vero [7]): Toxic
C[C@H]1C/C=C/C(O)C/C=C/C(=O)Cc2c(Cl)c(O)cc(O)c2C(=O)O1 (stereo not given in full) [POCHONIN E]	–	inactive	Toxic	inactive	1500 nM	–
CC/C=C\[C@H](O)[C@H](O)C1=C(C)C(=O)[C@]2(O1)C(=O)N[C@@](OC)(C(=O)c1ccccc1)[C@@H]2O [PSEUROTIN A]	–	inactive	–	–	50000 nM	Activity (Eimeria tenella [6]): Active; selectivity ratio [5]: 6
C[C@@H]1C[C@H]2O[C@@H]2/C=C\C=C\C(=O)Cc2c(Cl)c(O)cc(O)c2C(=O)O1 [RADICICOL]	–	inactive	Toxic	–	200 nM	Activity (Eimeria tenella [8]): inactive; Activity (Eimeria tenella [6]): Active; Activity (Vero [9]): Toxic
C[C@H]1C[C@H]2O[C@@H]2CCCCC(=O)Cc2c(Cl)c(O)cc(O)c2C(=O)O1 [TETRAHYDROMONORDEN]	–	inactive	–	inactive	1500 nM	Activity (Eimeria tenella [8]): inactive; Activity (Eimeria tenella [6]): Active
C[C@H]1CCCC(=O)CCC/C=C/c2cc(O)cc(O)c2C(=O)O1 [ZEARALENONE]	inactive	–	–	–	–	EC50 (Estrogen receptor beta [1]): 110 nM
